Measured values from ChEMBL document CHEMBL2069305, “Discovery and optimization of a series of liver X receptor antagonists” (Bioorg Med Chem Lett, 2012).

Columns and labels:
[1] = Metabolic stability in rat liver microsomes assessed as compound remaining at 1 uM after 30 mins; assay type: ADME, Microsome; conditions: read-out: Stability
[2] = biological target: T1, Oxysterols receptor LXR-beta (Homo sapiens, UniProt P55055); experiment: Displacement of [3H]N-(4-(1,1,1,3,3,3-hexafluoro-2-hydroxypropan-2-yl)phenyl)-N-methylbenzenesulfonamide from GST-tagged LXRbeta ligand binding domain after 1 hr by scintillation proximity assay
T1 sequence (P55055 whole entry): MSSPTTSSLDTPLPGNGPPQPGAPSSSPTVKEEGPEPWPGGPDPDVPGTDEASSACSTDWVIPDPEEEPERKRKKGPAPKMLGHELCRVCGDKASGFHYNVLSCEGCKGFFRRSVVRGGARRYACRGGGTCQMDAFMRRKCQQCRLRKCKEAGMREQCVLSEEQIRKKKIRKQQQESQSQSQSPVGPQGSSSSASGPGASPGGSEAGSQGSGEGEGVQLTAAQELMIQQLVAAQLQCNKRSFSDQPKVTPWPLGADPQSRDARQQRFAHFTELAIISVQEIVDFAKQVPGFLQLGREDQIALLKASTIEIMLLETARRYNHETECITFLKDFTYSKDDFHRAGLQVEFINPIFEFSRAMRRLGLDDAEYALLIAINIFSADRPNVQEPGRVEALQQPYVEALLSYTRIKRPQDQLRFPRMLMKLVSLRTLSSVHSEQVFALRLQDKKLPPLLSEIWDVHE

[3] = AUC in Sprague-Dawley rat at 5 mg/kg, po; assay type: ADME, organism-based; set-up: dose 5 mg/kg, route oral; conditions: plasma
In short: (§1)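 Male Sprague–Dawley rats given a single oral dose of 5 mg/kg; three animals per study.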

[4] = Volume of distribution at steady state in Sprague-Dawley rat at 0.5 mg/kg, iv; assay type: ADME, organism-based; set-up: dose 0.5 mg/kg, route intravenous; conditions: in vivo, read-out: Vdss
In short: (§2)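 Single intravenous dose of 0.5 mg/kg in rats; three animals per study.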

HEK293 = experiment: Cytotoxicity against human HEK293 cells; assay type: cell-based
Liver microsomes [5] = experiment: Drug metabolism in rat liver microsomes assessed as oxidative cleavage of isobutyl group; assay type: ADME, Microsome
[6] = Mean residence time in Sprague-Dawley rat at 0.5 mg/kg, iv; assay type: ADME, organism-based; set-up: dose 0.5 mg/kg, route intravenous; conditions: in vivo; in short: as §2
[7] = AUC in Sprague-Dawley rat at 0.5 mg/kg, iv; assay type: ADME, organism-based; set-up: dose 0.5 mg/kg, route intravenous; conditions: plasma; in short: as §2
[8] = Oral bioavailability in Sprague-Dawley rat at 5 mg/kg; assay type: ADME, organism-based; conditions: in vivo; in short: as §1
[9] = Clearance in Sprague-Dawley rat at 0.5 mg/kg, iv; assay type: ADME, organism-based; set-up: dose 0.5 mg/kg, route intravenous; conditions: in vivo; in short: as §2
Liver microsomes [10] = experiment: Drug metabolism in rat liver microsomes assessed as isobutyl-hydroxylation; assay type: ADME, Microsome
[11] = biological target: T1, Oxysterols receptor LXR-beta; experiment: Antagonist activity at LXRbeta ligand binding domain expressed in HEK293 cells coexpressing GAL4 assessed as decrease in […]N-(4-(1,1,1,3,3,3-hexafluoro-2-hydroxypropan-2-yl)phenyl)-N-methylbenzenesulfonamide-induced activity after 20 hrs by luciferase reporter gene assay; assay type: cell-based

CS(=O)(=O)c1ccc(C#CC(O)(c2ccc(N(CCC(F)(F)F)S(=O)(=O)c3ccccc3)cc2)C(F)(F)F)cc1 (stereo unspecified)
remaining at 0.5 h, 1 µM [1]: 42%

CC(C)(C)CN(c1ccc(C(O)(C#Cc2ccc(S(C)(=O)=O)cc2)C(F)(F)F)cc1)S(=O)(=O)c1ccccc1 (stereo unspecified)
remaining at 0.5 h, 1 µM [1]: 36%

CC(C)CC#CC(O)(c1ccc(N(C)S(=O)(=O)c2ccccc2)cc1)C(F)(F)F (stereo unspecified)
IC50 [2]: > 30 µM

CS(=O)(=O)c1ccc(C#CC(O)(c2ccc(N(CC3CCC3)S(=O)(=O)c3ccccc3)cc2)C(F)(F)F)cc1 (stereo unspecified)
remaining at 0.5 h, 1 µM [1]: < 5%

CC(C)CN(c1ccc(C(O)(C#Cc2ccc(S(C)(=O)=O)cc2)C(F)(F)F)cc1)S(=O)(=O)c1ccccc1 (stereo unspecified)
AUC [3]: 86 ng·h/mL | Vd [4]: 4.4 L/kg | remaining at 0.5 h, 1 µM [1]: < 5% | Activity (HEK293): Non-toxic | Drug metabolism (Liver microsomes [5]): Active | MRT [6]: 1.3 h | AUC [7]: 102 ng·h/mL | bioavailability [8]: 9% | clearance [9]: 80 mL/min/kg | Drug metabolism (Liver microsomes [10]): Active

CS(=O)(=O)c1ccc(C#CC(O)(c2ccc(N(CC(F)(F)F)S(=O)(=O)c3ccccc3)cc2)C(F)(F)F)cc1 (stereo unspecified)
remaining at 0.5 h, 1 µM [1]: 85%

CC(C)CN(c1ccc(C(O)(C#Cc2ccc(S(C)(=O)=O)cc2)C(F)(F)F)cc1)S(=O)(=O)c1cccc(C#N)c1 (stereo unspecified)
Activity (HEK293): Non-toxic

CN(c1ccc(C(O)(c2nnc[nH]2)C(F)(F)F)cc1)S(=O)(=O)c1ccccc1 (stereo unspecified)
IC50 [2]: > 10 µM

CS(=O)(=O)c1ccc(C#CC(O)(c2ccc(N(CC3CC3)S(=O)(=O)c3ccccc3)cc2)C(F)(F)F)cc1 (stereo unspecified)
AUC [3]: 1380 ng·h/mL | Vd [4]: 2.3 L/kg | remaining at 0.5 h, 1 µM [1]: > 95% | MRT [6]: 2.2 h | bioavailability [8]: 31% | clearance [9]: 18.3 mL/min/kg

CN(c1ccc(C(O)(Cc2ccccc2)C(F)(F)F)cc1)S(=O)(=O)c1ccccc1 (stereo unspecified)
IC50 [2]: > 10 µM

CS(=O)(=O)c1ccc(C#CC(O)(c2ccc(N(CC3CCCC3)S(=O)(=O)c3ccccc3)cc2)C(F)(F)F)cc1 (stereo unspecified)
remaining at 0.5 h, 1 µM [1]: < 5%

CN(c1ccc(C(O)(c2nnn[nH]2)C(F)(F)F)cc1)S(=O)(=O)c1ccccc1 (stereo unspecified)
IC50 [2]: > 10 µM

CN(c1ccc(C(C)(O)C(F)(F)F)cc1)S(=O)(=O)c1ccccc1 (stereo unspecified)
IC50 [2]: > 10 µM

CC(C)CN(c1ccc(C(O)(C#Cc2ccc(S(=O)(=O)c3ccccc3)cc2)C(F)(F)F)cc1)S(=O)(=O)c1cccc(C#N)c1 (stereo unspecified)
IC50 [11]: > 10 µM | IC50 [2]: > 10 µM

CN(c1ccc(C(O)C(F)(F)F)cc1)S(=O)(=O)c1ccccc1 (stereo unspecified)
IC50 [2]: > 10 µM

CN(c1ccc(C(O)(c2ncc[nH]2)C(F)(F)F)cc1)S(=O)(=O)c1ccccc1 (stereo unspecified)
IC50 [2]: > 10 µM
